Measurements as given in ChEMBL document CHEMBL1158763, “Cytotoxic arylnaphthalene lignans from a Vietnamese acanthaceae, Justicia patentiflora” (J Nat Prod, 2005).
Active and inactive are the calls of the source. No cut-off for these calls is given here.

Tests used:
KB = test: Cytotoxicity against human KB cells; assay type: functional, cell-based
MCF7 [1] = test: Cytotoxicity against doxorubicin-sensitive human MCF7 cells; assay type: functional, cell-based
HCT-116 [2] = test: Cytotoxicity against human HCT116 cells; assay type: functional, cell-based
MCF7 [3] = test: Cytotoxicity against doxorubicin-resistant human MCF7 cells; assay type: functional, cell-based
Summary of the method: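 Doxorubicin-resistant MCF-7 line derived by prolonged doxorubicin treatment of MCF-7 cells; cytotoxicity assay run per a previously published procedure.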

P388 = test: Antitumor activity against mouse P388 cells implanted in CDF1 mouse assessed as reduction in body weight at 2.5 mg/kg, ip administered 1 day following implantation; assay type: functional, organism-based; design: dose 2.5 mg/kg
Summary of the method: (§1)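 10^6 P388 (or P388/F 11782) murine leukemia cells implanted i.v. into CDF1 mice on day zero; single i.p. dose (2.5 or 5 mg/kg) given the day after implantation. Mice weighed twice weekly during treatment, weekly thereafter. Antitumor activity judged by increase in lifespan: ILS (%) = T/C − 100, T/C = median survival treated/control × 100.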

Mus musculus = test: Toxicity in mouse P388 cells implanted in CDF1 mouse assessed as induction of death at 5 mg/kg, ip administered 1 day following implantation; assay type: organism-based; design: dose 5 mg/kg, route intraperitoneal; settings: in vivo, 24 h; summary of the method: as §1
HCT-116 [4] = test: Cell cycle arrest in human HCT116 cells assessed as accumulation at G2/M phase at 10 nM after 48 hrs by flow cytometry; assay type: functional
HCT-116 [5] = test: Cell cycle arrest in human HCT116 cells assessed as accumulation at S phase at 10 nM after 48 hrs by flow cytometry; assay type: functional
HCT-116 [6] = test: Cell cycle arrest in human HCT116 cells assessed as accumulation at G0/G1 phase at 10 nM after 48 hrs by flow cytometry; assay type: functional
MCF7 [7] = test: Cell cycle arrest in human MCF7 cells assessed as accumulation at G0/G1 phase at 10 nM after 48 hrs; assay type: functional, cell-based

Q: `CC(=O)O[C@@]12CO[C@@H]1C[C@H](O)[C@@]1(C)C(=O)[C@H](O)C3=C(C)[C@@H](OC(=O)[C@H](O)[C@@H](NC(=O)OC(C)(C)C)c4ccccc4)C[C@@](O)([C@@H](OC(=O)c4ccccc4)[C@H]21)C3(C)C` [DOCETAXEL] was tested. Which IC50 (KB) did it give?
A: The IC50 was 2 nM.

Q: What about the IC50 (MCF7 [1]) of the same compound?
A: Its IC50 is 20 nM.

Q: And the IC50 (HCT-116 [2])?
A: Its IC50 is 4 nM.

Q: `COc1cc(OC)c2c(-c3ccc4c(c3)OCO4)c3c(c(OC)c2c1O)COC3=O` [JUSTICINOL] was tested. Which IC50 (KB) did it give?
A: Its IC50 is 300 nM.

Q: And the IC50 (MCF7 [1])?
A: Its IC50 is 360 nM.

Q: With `COc1cc2c(O[C@H]3O[C@@H](C)[C@@H](OC(C)=O)[C@@H](O)[C@@H]3O)c3c(c(-c4ccc5c(c4)OCO5)c2cc1OC)C(=O)OC3` [4'-O-ACETYLPATENTIFLORIN B] as the compound, how does the IC50 (MCF7 [3]) read?
A: Its IC50 is 100 nM.

Q: And the IC50 (KB)?
A: Its IC50 is 24 nM.

Q: What about the IC50 (MCF7 [1]) of the same compound?
A: The IC50 was 12 nM.

Q: And the IC50 (HCT-116 [2])?
A: The IC50 was 30 nM.

Q: For `O=C(CC(CO)C(=O)c1ccc2c(c1)OCO2)c1ccc2c(c1)OCO2` (stereo not drawn) [JUSTIFLORINOL], which IC50 (KB) is on record?
A: Its IC50 is greater than 10000 nM.

Q: Which Activity (P388) does the source give for `COc1cc2c(O[C@@H]3O[C@H](C)[C@@H](O)[C@H](O)[C@H]3O)c3c(c(-c4ccc5c(c4)OCO5)c2cc1OC)C(=O)OC3` [PATENTIFLORIN A] here?
A: The Activity was “inactive”.

Q: And the Activity (Mus musculus)?
A: Its Activity is “Toxic”.

Q: What about the Activity (HCT-116 [4]) of the same compound?
A: The Activity was 13.5%.

Q: And the Activity (HCT-116 [5])?
A: Its Activity is 43.4%.

Q: And the Activity (HCT-116 [6])?
A: The Activity was 41.9%.

Q: And the IC50 (MCF7 [3])?
A: Its IC50 is 40 nM.

Q: And the IC50 (KB)?
A: Its IC50 is 4 nM.

Q: And the IC50 (MCF7 [1])?
A: The IC50 was 3 nM.

Q: What about the IC50 (HCT-116 [2]) of the same compound?
A: The IC50 was 12 nM.

Q: What about the Activity (MCF7 [7]) of the same compound?
A: The Activity was “Active”.

Q: With `COc1cc2c(O[C@H]3O[C@@H](C)[C@@H](O)[C@@H](O)[C@@H]3O)c3c(c(-c4ccc5c(c4)OCO5)c2cc1OC)C(=O)OC3` [PATENTIFLORIN B] as the compound, how does the IC50 (KB) read?
A: Its IC50 is 6 nM.

Q: And the IC50 (MCF7 [1])?
A: Its IC50 is 300 nM.

Q: What about the IC50 (HCT-116 [2]) of the same compound?
A: The IC50 was 250 nM.

Q: Which results are given for `COc1cc2c(O[C@@H]3O[C@H](CO[C@@H]4OC[C@H](OC(C)=O)[C@H](OC(C)=O)[C@H]4OC(C)=O)[C@H](OC(C)=O)[C@H](OC(C)=O)[C@H]3OC(C)=O)c3c(c(-c4ccc5c(c4)OCO5)c2cc1OC)C(=O)OC3`?
A: IC50 (MCF7 [3]): 8000 nM; IC50 (KB): 180 nM; IC50 (MCF7 [1]): 80 nM; IC50 (HCT-116 [2]): 260 nM

Q: `COc1cc2c(O[C@H]3O[C@@H](C)[C@@H](OC(C)=O)[C@@H](OC(C)=O)[C@@H]3OC(C)=O)c3c(c(-c4ccc5c(c4)OCO5)c2cc1OC)C(=O)OC3` was tested. Which IC50 (KB) did it give?
A: Its IC50 is 20 nM.

Q: And the IC50 (MCF7 [1])?
A: Its IC50 is 45 nM.

Q: What about the IC50 (HCT-116 [2]) of the same compound?
A: Its IC50 is 35 nM.

Q: How did the IC50 (MCF7 [3]) turn out when `COc1cc2c(O[C@@H]3O[C@H](CO[C@@H]4OC[C@H](O)[C@H](O)[C@H]4O)[C@H](OC(C)=O)[C@H](OC(C)=O)[C@H]3O)c3c(c(-c4ccc5c(c4)OCO5)c2cc1OC)C(=O)OC3` [4'-O-ACETYLMANANTHOSIDE B] was run?
A: The IC50 was 2200 nM.

Q: What about the IC50 (KB) of the same compound?
A: Its IC50 is 500 nM.

Q: What about the IC50 (MCF7 [1]) of the same compound?
A: Its IC50 is 260 nM.

Q: And the IC50 (HCT-116 [2])?
A: Its IC50 is 1200 nM.

Q: How did the IC50 (MCF7 [3]) turn out when `COc1cc2c(O[C@@H]3O[C@H](C)[C@@H](OC(C)=O)[C@H](OC(C)=O)[C@H]3OC(C)=O)c3c(c(-c4ccc5c(c4)OCO5)c2cc1OC)C(=O)OC3` was run?
A: Its IC50 is 65 nM.

Q: What about the IC50 (KB) of the same compound?
A: Its IC50 is 14 nM.

Q: What about the IC50 (MCF7 [1]) of the same compound?
A: The IC50 was 2 nM.

Q: What about the IC50 (HCT-116 [2]) of the same compound?
A: Its IC50 is 16 nM.
